Measurements taken from ChEMBL document CHEMBL3232926, “Design, synthesis and biological evaluation of novel aminomethyl-piperidones based DPP-IV inhibitors” (Bioorg Med Chem Lett, 2014).
Activity calls are given as the source filed them. The calls are words filed in the database; no cut-off is given here.

Assays:
[1] = target: T1, Cytochrome P450 1A2 (Homo sapiens, UniProt P05177); test: Inhibition of human CYP1A2 expressed in Escherichia coli using ethoxyresorufin as substrate up to 100 uM preincubated for 5 mins followed by NADPH addition measured after 20 mins by HPLC analysis; format: ADME
T1 sequence (P05177 whole entry): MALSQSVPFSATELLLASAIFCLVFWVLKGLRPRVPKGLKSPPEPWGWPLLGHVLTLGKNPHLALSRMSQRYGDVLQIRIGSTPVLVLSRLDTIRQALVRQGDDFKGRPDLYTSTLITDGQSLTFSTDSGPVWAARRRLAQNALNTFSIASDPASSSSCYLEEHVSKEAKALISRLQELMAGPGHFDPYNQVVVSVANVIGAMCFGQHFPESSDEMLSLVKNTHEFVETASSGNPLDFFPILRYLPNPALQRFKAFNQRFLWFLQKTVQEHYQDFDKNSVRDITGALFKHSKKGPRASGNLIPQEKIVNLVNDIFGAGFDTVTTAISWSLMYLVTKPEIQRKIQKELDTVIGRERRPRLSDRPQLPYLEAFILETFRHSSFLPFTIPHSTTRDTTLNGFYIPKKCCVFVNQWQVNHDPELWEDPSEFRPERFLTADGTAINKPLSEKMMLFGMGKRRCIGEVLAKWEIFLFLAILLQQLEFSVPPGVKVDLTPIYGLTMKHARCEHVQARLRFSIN

[2] = target: T2, Cytochrome P450 2C8 (Homo sapiens, UniProt P10632); test: Inhibition of human CYP2C8 expressed in Escherichia coli using paclitaxel as substrate up to 100 uM preincubated for 5 mins followed by NADPH addition measured after 20 mins by HPLC analysis; format: ADME
T2 sequence (P10632 whole entry): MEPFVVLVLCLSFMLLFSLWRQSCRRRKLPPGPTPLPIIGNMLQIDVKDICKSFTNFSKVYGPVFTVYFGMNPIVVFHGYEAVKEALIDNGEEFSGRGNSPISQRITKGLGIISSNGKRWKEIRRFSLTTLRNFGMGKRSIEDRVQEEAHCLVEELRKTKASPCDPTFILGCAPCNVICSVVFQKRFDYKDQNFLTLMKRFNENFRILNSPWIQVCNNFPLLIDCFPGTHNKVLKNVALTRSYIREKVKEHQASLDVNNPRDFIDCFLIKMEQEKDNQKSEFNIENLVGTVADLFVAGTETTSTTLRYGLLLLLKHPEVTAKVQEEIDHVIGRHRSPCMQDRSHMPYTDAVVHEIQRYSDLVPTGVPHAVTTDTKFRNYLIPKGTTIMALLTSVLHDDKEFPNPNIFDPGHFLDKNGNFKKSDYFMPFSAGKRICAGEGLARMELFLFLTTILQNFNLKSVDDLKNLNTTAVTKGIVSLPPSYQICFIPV

[3] = target: Cytochrome P450 2C9 (Homo sapiens, UniProt P11712); test: Inhibition of human CYP2C9 expressed in Escherichia coli using diclofenac as substrate up to 100 uM preincubated for 5 mins followed by NADPH addition measured after 20 mins by HPLC analysis; format: ADME
Sequence of Cytochrome P450 2C9 (P11712 whole entry): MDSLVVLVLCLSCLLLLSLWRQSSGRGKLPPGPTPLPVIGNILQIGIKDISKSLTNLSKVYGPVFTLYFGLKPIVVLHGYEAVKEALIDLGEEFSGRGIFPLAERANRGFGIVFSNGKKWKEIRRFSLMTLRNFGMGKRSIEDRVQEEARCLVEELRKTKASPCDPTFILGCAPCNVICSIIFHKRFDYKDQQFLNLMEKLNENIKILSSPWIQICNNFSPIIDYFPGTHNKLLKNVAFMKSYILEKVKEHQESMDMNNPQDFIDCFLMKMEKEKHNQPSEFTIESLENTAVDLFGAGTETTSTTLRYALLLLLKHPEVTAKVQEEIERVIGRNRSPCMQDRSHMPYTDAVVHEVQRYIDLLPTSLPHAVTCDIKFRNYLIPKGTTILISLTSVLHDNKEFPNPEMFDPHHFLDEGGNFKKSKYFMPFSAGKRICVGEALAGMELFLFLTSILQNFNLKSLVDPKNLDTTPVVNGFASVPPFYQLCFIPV

[4] = target: Cytochrome P450 2D6 (Homo sapiens, UniProt P10635); test: Inhibition of human CYP2D6 expressed in Escherichia coli using bufuralol as substrate up to 100 uM preincubated for 5 mins followed by NADPH addition measured after 20 mins by HPLC analysis; format: ADME
Sequence of Cytochrome P450 2D6 (P10635 whole entry): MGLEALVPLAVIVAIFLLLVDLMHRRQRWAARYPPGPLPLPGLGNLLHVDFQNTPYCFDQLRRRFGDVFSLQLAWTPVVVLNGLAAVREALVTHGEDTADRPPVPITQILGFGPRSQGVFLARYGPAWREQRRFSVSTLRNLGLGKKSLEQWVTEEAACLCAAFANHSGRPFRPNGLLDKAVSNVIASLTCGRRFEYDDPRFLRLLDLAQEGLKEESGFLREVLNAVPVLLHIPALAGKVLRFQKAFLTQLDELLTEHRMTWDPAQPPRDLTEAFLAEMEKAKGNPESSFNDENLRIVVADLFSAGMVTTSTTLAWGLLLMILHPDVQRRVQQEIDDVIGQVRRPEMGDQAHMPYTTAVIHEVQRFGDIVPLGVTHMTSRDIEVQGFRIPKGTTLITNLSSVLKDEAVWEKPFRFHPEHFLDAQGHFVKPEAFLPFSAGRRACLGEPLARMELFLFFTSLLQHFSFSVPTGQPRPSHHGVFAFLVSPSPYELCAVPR

[5] = target: Cytochrome P450 2C19 (Homo sapiens, UniProt P33261); test: Inhibition of human CYP2C19 expressed in Escherichia coli using S-mephenytoin as substrate up to 100 uM preincubated for 5 mins followed by NADPH addition measured after 20 mins by HPLC analysis; format: ADME
Sequence of Cytochrome P450 2C19 (P33261 whole entry): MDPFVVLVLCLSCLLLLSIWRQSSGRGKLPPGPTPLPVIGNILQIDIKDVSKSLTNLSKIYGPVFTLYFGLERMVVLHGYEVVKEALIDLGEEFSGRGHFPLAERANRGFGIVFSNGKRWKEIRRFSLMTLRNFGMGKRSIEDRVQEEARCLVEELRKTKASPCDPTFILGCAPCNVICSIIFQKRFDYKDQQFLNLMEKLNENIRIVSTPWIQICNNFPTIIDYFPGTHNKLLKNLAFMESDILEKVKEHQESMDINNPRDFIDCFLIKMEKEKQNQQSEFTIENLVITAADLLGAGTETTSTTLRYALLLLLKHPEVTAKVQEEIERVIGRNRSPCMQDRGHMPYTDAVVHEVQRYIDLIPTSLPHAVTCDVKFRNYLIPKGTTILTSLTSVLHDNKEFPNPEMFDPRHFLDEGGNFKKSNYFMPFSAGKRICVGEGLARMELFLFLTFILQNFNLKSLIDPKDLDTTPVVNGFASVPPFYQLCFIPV

[6] = target: Cytochrome P450 3A4 (Homo sapiens, UniProt P08684); test: Inhibition of human CYP3A4 expressed in Escherichia coli using midazolam as substrate up to 100 uM preincubated for 5 mins followed by NADPH addition measured after 20 mins by HPLC analysis; format: ADME
Sequence of Cytochrome P450 3A4 (P08684 whole entry): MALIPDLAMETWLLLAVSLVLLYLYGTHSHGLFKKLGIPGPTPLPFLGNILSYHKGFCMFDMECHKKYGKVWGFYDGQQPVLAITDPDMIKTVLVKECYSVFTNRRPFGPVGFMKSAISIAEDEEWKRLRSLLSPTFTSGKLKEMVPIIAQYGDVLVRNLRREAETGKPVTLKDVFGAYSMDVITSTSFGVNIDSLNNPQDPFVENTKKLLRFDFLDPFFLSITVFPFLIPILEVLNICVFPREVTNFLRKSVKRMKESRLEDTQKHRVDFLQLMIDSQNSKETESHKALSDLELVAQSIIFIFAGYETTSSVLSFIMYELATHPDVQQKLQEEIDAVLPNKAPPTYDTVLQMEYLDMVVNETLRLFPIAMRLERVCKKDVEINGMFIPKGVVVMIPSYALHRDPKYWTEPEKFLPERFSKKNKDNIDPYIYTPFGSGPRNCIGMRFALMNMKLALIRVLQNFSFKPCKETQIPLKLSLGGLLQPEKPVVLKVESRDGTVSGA

[7] = system: Mus musculus; test: Antidiabetic activity in overnight fasted C57BL/6J mouse assessed as decrease in serum glucose AUC at 3 mg/kg, po administered 0.5 hrs prior to glucose challenge measured up to 240 mins by DPEC-GOD/POD method relative to vehicle-treated control; format: functional; design: scale not given: the % may be the effect or the level left
Procedure, shortened: (§1)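 Male C57BL/6J mice fasted overnight with water ad libitum. Dosed orally at 3 mg/kg 0.5 h before the oral glucose load. Serum glucose read by the GOD/POD method at 15–240 min on duplicate samples, then 0–240 min AUC taken. Two-way ANOVA with Bonferroni post test against vehicle. Values are mean SEM.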

[8] = system: Mus musculus; test: Antidiabetic activity in fed db/db hyperglycemic mouse model assessed as decrease in serum glucose AUC at 3 mg/kg, po measured up to 2 hrs by DPEC-GOD/POD method relative to vehicle-treated control; format: functional; design: scale not given: the % may be the effect or the level left
[9] = system: Mus musculus; test: Antidiabetic activity in fed db/db hyperglycemic mouse model assessed as decrease in serum glucose AUC at 3 mg/kg, po measured up to 24 hrs by DPEC-GOD/POD method relative to vehicle-treated control; format: functional; design: scale not given: the % may be the effect or the level left
Procedure, shortened: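 Fed male-unspecified db/db mice dosed orally at 3 mg/kg, with blood taken at time points up to 24 h. Serum glucose measured promptly by the GOD/POD method on duplicate samples. Glucose AUC compared with vehicle control by two-way ANOVA with Bonferroni post test. Values are mean SEM.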

[10] = Tmax in C57BL/6J mouse at 3 mg/kg, po; format: ADME, organism-based; design: dose 3 mg/kg, route oral; conditions: in vivo
Procedure, shortened: (§2)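 Single 3 mg/kg oral or iv dose to overnight-fasted male C57BL/6J mice (n = 6). Serial EDTA blood sampling at pre-dose and 0.15–48 h post-dose. Plasma separated at 4 °C, stored at -70 °C and analysed by LC–MS/MS on a C18 column. %F derived against iv AUC. Values are mean SD.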

[11] = Cmax in C57BL/6J mouse at 3 mg/kg, po; format: ADME, organism-based; design: dose 3 mg/kg, route oral; conditions: in vivo; procedure, shortened: as §2
[12] = Half life in C57BL/6J mouse at 3 mg/kg, po; format: ADME, organism-based; design: dose 3 mg/kg, route oral; conditions: in vivo; procedure, shortened: as §2
[13] = AUC (0 to infinity) in C57BL/6J mouse at 3 mg/kg, po; format: ADME, organism-based; design: time infinity, dose 3 mg/kg, route oral; conditions: plasma; procedure, shortened: as §2
[14] = Oral bioavailability in C57BL/6J mouse at 3 mg/kg; format: ADME, organism-based; conditions: in vivo; procedure, shortened: as §2
[15] = AUC in C57BL/6J mouse at 3 mg/kg, iv; format: ADME, organism-based; design: dose 3 mg/kg, route intravenous; conditions: plasma; procedure, shortened: as §2
[16] = Elimination rate constant in C57BL/6J mouse at 3 mg/kg, po; format: ADME, organism-based; design: dose 3 mg/kg, route oral; conditions: in vivo; procedure, shortened: as §2
[17] = system: Mus musculus; test: Antidiabetic activity in overnight fasted C57BL/6J mouse assessed as decrease in serum glucose level at 3 mg/kg, po administered 0.5 hrs prior to glucose challenge measured at 30 to 60 mins by DPEC-GOD/POD method; format: functional, organism-based; design: dose 3 mg/kg; procedure, shortened: as §1

Row | inhibition (INH) [1] | inhibition (INH) [2] | inhibition (INH) [3] | inhibition (INH) [4] | inhibition (INH) [5] | inhibition (INH) [6] | Tmax [10] [min] | Cmax [11] [ng/mL] | half-life [12] [min] | AUC(0-inf) [13] [ng·h/mL] | bioavailability [14] [%] | AUC [15] [ng·h/mL] | k el [16] [s⁻¹] | SMILES | Activity [7] [%] | Activity [8] [%] | Activity [9] [%] | Activity [17]
1 | Not Active | Not Active | Not Active | Not Active | Not Active | Not Active | 16.8 | 420 | 539 | 1010 | 79.5 | 1270 | 3.33e-05 | NC[C@H]1CN(CCc2ccc3c(c2)OCO3)C(=O)C[C@@H]1c1cc(F)ccc1F | 38.9 | 38.29 | 20.62 | –
2 | – | – | – | – | – | – | 13.2 | 310 | 93.6 | 560 | 75.7 | 740 | 0.000233 | N[C@@H](CC(=O)N1CCn2c(nnc2C(F)(F)F)C1)Cc1cc(F)c(F)cc1F [SITAGLIPTIN] | 17.9 | 20.8 | 1.48 | Active
